Reference: ChEMBL document CHEMBL3102702, “Protein kinase and HDAC inhibitors from the endophytic fungus Epicoccum nigrum” (J Nat Prod, 2014)

What was measured:
[1] = target: Insulin-like growth factor 1 receptor (Homo sapiens, UniProt P08069); experiment: Inhibition of IGF1R (unknown origin)
[2] = target: Serine/threonine-protein kinase N1 (Homo sapiens, UniProt Q16512); experiment: Inhibition of PRK1 (unknown origin)
[3] = target: Vascular endothelial growth factor receptor 2 (Homo sapiens, UniProt P35968); experiment: Inhibition of VEGFR2 (unknown origin)
Focal adhesion kinase 1 = Focal adhesion kinase 1 (Homo sapiens, UniProt Q05397); experiment: Inhibition of FAK (unknown origin)
[4] = target: T1, Serine/threonine-protein kinase Nek2 (Homo sapiens, UniProt P51955); experiment: Inhibition of NEK2 (unknown origin)
T1 sequence (P51955 whole entry): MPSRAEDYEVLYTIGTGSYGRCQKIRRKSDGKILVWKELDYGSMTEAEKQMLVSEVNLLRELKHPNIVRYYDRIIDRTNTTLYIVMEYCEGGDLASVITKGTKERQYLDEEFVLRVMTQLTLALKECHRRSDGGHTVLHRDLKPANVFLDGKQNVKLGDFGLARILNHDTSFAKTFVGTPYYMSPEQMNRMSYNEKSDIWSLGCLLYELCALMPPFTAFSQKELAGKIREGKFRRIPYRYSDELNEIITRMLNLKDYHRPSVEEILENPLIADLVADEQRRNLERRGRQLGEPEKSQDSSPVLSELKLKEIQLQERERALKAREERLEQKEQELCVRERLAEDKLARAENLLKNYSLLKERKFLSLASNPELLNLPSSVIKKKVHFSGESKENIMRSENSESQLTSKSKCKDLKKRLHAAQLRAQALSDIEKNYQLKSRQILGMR

[5] = target: Serine/threonine-protein kinase PLK1 (Homo sapiens, UniProt P53350); experiment: Inhibition of PLK1 (unknown origin)
[6] = target: RAC-alpha serine/threonine-protein kinase (Homo sapiens, UniProt P31749); experiment: Inhibition of AKT1 (unknown origin)
[7] = target: Proto-oncogene tyrosine-protein kinase Src (Homo sapiens, UniProt P12931); experiment: Inhibition of SRC (unknown origin)
[8] = target: Dual specificity mitogen-activated protein kinase kinase 1 (Homo sapiens, UniProt Q02750); experiment: Inhibition of wild type MEK1 (unknown origin)
Aurora kinase B = Aurora kinase B (Homo sapiens, UniProt Q96GD4); experiment: Inhibition of aurora-B (unknown origin)
[9] = target: Hepatocyte growth factor receptor (Homo sapiens, UniProt P08581); experiment: Inhibition of wild type MET (unknown origin)
[10] = target: T2, Tyrosine-protein kinase receptor UFO (Homo sapiens, UniProt P30530); experiment: Inhibition of AXL (unknown origin)
T2 sequence (P30530 whole entry): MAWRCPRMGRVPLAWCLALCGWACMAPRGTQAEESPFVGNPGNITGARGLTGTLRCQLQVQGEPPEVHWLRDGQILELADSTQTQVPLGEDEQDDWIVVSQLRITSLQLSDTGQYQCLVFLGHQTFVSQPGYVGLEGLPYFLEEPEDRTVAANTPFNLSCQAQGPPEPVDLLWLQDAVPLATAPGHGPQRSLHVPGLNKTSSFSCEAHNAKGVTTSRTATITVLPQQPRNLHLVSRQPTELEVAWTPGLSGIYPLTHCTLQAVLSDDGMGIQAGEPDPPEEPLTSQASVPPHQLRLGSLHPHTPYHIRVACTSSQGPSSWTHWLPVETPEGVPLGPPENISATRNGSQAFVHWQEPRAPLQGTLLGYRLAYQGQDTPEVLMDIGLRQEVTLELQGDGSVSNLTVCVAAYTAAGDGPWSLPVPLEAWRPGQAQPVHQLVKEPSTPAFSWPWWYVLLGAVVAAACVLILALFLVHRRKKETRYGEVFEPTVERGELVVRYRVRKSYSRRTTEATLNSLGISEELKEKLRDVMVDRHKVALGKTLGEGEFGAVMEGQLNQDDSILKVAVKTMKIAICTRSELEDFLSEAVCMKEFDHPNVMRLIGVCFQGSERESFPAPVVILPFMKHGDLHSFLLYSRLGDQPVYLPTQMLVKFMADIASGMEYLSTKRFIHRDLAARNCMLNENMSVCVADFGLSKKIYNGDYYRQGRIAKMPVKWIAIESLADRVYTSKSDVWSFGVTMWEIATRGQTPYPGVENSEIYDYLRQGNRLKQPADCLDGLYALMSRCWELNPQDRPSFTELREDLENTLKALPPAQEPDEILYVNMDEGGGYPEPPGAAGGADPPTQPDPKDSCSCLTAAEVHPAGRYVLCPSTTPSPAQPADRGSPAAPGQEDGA

[11] = target: ALK tyrosine kinase receptor (Homo sapiens, UniProt Q9UM73); experiment: Inhibition of ALK (unknown origin)
[12] = target: Serine/threonine-protein kinase Nek6 (Homo sapiens, UniProt Q9HC98); experiment: Inhibition of NEK6 (unknown origin)
[13] = target: Serine/threonine-protein kinase pim-1 (Homo sapiens, UniProt P11309); experiment: Inhibition of PIM1 (unknown origin)
[14] = target: T3, NUAK family SNF1-like kinase 1 (Homo sapiens, UniProt O60285); experiment: Inhibition of ARK5 (unknown origin)
T3 sequence (O60285 whole entry): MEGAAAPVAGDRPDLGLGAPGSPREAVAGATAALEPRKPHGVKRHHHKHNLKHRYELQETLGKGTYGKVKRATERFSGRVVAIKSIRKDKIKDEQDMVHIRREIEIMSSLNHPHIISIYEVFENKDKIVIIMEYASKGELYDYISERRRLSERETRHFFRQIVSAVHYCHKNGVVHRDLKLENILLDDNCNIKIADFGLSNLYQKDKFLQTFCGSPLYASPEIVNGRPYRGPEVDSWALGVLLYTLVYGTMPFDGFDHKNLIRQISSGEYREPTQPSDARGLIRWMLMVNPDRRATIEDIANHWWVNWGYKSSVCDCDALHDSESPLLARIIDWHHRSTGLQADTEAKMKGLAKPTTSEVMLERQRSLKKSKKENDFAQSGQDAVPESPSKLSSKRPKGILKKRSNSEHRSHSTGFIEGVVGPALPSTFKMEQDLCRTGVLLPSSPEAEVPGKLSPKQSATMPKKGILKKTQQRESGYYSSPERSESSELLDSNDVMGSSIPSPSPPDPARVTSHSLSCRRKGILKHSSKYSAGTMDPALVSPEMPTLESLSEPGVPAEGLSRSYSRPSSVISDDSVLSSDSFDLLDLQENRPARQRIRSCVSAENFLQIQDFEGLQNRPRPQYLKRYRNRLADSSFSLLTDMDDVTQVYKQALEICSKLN

Histone deacetylase 11 = Histone deacetylase 11 (Homo sapiens, UniProt Q96DB2); experiment: Inhibition of recombinant HDAC11 (unknown origin) using Fluor-de-Lys-SIRT1 as substrate by fluorescence assay
[15] = Antiproliferative activity against human U937 cells assessed as growth inhibition at 25 uM after 72 hrs; type: functional; conditions: U-937, 72 h, read-out: GI
How it was run: (§1)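 RAJI and U-937 cells from ATCC, grown in RPMI 1640 with 10% heat-inactivated fetal calf serum and 1% antibiotic–antimycotic at 37 °C, humid 5% CO2. Treated 72 h; DMSO-treated cells as negative control; proliferation measured by a previously described method.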

Histone deacetylase = experiment: Inhibition of HDAC in human K562 cell extract using Fluor-de-Lys deacetylase as substrate preincubated for 45 mins measured after 15 mins by fluorescence assay; type: protein assay
PBMC = experiment: Cytotoxicity against PBMC (unknown origin) assessed as growth inhibition after 48 hrs; type: cell-based
How it was run: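 PBMCs isolated by a prior method, cultured in RPMI 1640 with 10% heat-inactivated FCS and 1% antibiotic–antimycotic at 37 °C, 5% CO2. Viability read after 48 h treatment, against DMSO-treated controls.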

[16] = target: Protein deacetylase HDAC6 (Homo sapiens, UniProt Q9UBN7); experiment: Inhibition of recombinant HDAC6 (unknown origin) using Fluor-de-Lys-SIRT1 as substrate by fluorescence assay
Raji [17] = experiment: Antiproliferative activity against human Raji cells assessed as growth inhibition at 25 uM after 72 hrs; type: functional; conditions: read-out: GI; how it was run: as §1
Histone deacetylase 1 = Histone deacetylase 1 (Homo sapiens, UniProt Q13547); experiment: Inhibition of recombinant HDAC1 (unknown origin) using Fluor-de-Lys-SIRT1 as substrate by fluorescence assay
[18] = target: Polyamine deacetylase HDAC10 (Homo sapiens, UniProt Q969S8); experiment: Inhibition of recombinant HDAC10 (unknown origin) using Fluor-de-Lys-SIRT1 as substrate by fluorescence assay
Histone deacetylase 3 = Histone deacetylase 3 (Homo sapiens, UniProt O15379); experiment: Inhibition of recombinant HDAC3 (unknown origin) using Fluor-de-Lys-SIRT1 as substrate by fluorescence assay
Histone deacetylase 2 = Histone deacetylase 2 (Homo sapiens, UniProt Q92769); experiment: Inhibition of recombinant HDAC2 (unknown origin) using Fluor-de-Lys-SIRT1 as substrate by fluorescence assay
Histone deacetylase 8 = Histone deacetylase 8 (Homo sapiens, UniProt Q9BY41); experiment: Inhibition of recombinant HDAC8 (unknown origin) using Fluor-de-Lys-HDAC8 as substrate by fluorescence assay
[19] = Antiproliferative activity against human U937 cells assessed as growth inhibition at 5 uM after 72 hrs; type: functional; conditions: U-937, 72 h, read-out: GI; how it was run: as §1
Raji [20] = experiment: Antiproliferative activity against human Raji cells assessed as growth inhibition at 5 uM after 72 hrs; type: functional; conditions: read-out: GI; how it was run: as §1

IC50 [1] [µM]	IC50 [2] [µM]	IC50 [3] [µM]	IC50 (Focal adhesion kinase 1) [µM]	IC50 [4] [µM]	IC50 [5] [µM]	IC50 [6] [µM]	IC50 [7] [µM]	IC50 [8] [µM]	IC50 (Aurora kinase B) [µM]	IC50 [9] [µM]	IC50 [10] [µM]	IC50 [11] [µM]	IC50 [12] [µM]	IC50 [13] [µM]	IC50 [14] [µM]	IC50 (Histone deacetylase 11) [µM]	IC50 (Histone deacetylase) [µM]	IC50 [16] [µM]	SMILES	Activity (PBMC)	also measured
3.5	> 30	> 30	20.6	> 30	> 30	> 30	20	> 30	20.6	> 30	11	9.33	> 30	> 30	> 30				COCc1c(C)c(O)c(O)c(O)c1C=O		
2.04	> 30	26.4	16.3	11.8	> 30	> 30	12.6	> 30	22.6	9.65	6.39	9.76	> 30	> 30	29.8				COC1OC(=O)c2c(O)c(O)c(O)c(C)c21 (racemic)		
0.15	9	0.39	0.8	3.78	6.31	4.07	0.49	> 30	7.29	1.12	0.22	0.25	1.85	4.44	3.77	12.9	14.2	6.5	Cc1c(O)c(O)c(O)c(C=O)c1-c1cc2c(C=O)c(C)c(O)c(O)c2o1	Non-toxic	inhibition of growth at 25 µM [15]: 30%; inhibition of growth at 25 µM (Raji [17]): 55%; IC50 (Histone deacetylase 1): 8.8 µM; IC50 [18]: 8.1 µM; IC50 (Histone deacetylase 3): 6.9 µM; IC50 (Histone deacetylase 2): 9.1 µM; IC50 (Histone deacetylase 8): 2.1 µM
0.07	4.48	0.32	0.42	1.83	3.18	2.15	0.37	> 30	2.51	0.58	0.16	0.18	0.52	3.1	2.51	11.7	9.8	4.6	Cc1c(O)c(O)c2c(c1C=O)[C@@H]1O[C@H](O2)c2c(C)c(O)c(O)c(O)c2C1=O (racemic)	Non-toxic	IC50 (Histone deacetylase 1): 8.6 µM; IC50 [18]: 8.4 µM; inhibition of growth at 5 µM [19]: 32%; IC50 (Histone deacetylase 3): 12.4 µM; IC50 (Histone deacetylase 2): 10 µM; inhibition of growth at 5 µM (Raji [20]): 50%; IC50 (Histone deacetylase 8): 1.6 µM
0.56	18.6	5.96	7.52	6.55	11.8	23.2	3.56	> 100	8.69	8.63	2.46	5.02	13.6	21.3	10				Cc1c(O)c(O)c(O)c2c1COC2=O		

SMILES	IC50 [1] [µM]	IC50 [2] [µM]	IC50 [3] [µM]	IC50 (Focal adhesion kinase 1) [µM]	IC50 [4] [µM]	IC50 [5] [µM]	IC50 [6] [µM]	IC50 [7] [µM]	IC50 [8] [µM]	IC50 (Aurora kinase B) [µM]	IC50 [9] [µM]	IC50 [10] [µM]	IC50 [11] [µM]	IC50 [12] [µM]	IC50 [13] [µM]	IC50 [14] [µM]	IC50 (Histone deacetylase 11) [µM]	IC50 (Histone deacetylase) [µM]	IC50 [16] [µM]	Activity (PBMC)	also measured
O=c1c(O)c(-c2ccc(O)c(O)c2)oc2cc(O)cc(O)c12 [QUERCETIN]	0.3	5.8		1.2	5.73		5.39	0.12	> 10	0.91	0.58	0.96	3.32	4.23		5.09					
